In ChEMBL document CHEMBL4043092, “Neuroprotective and Antineuroinflammatory Effects of Hydroxyl-Functionalized Stilbenes and 2-Arylbenzo[b]furans” (J Med Chem, 2017):
Active and inactive are the calls of the source. The calls are words filed in the database; no cut-off is given here.

Assays:
[1] = Antioxidant activity assessed as ABTS radical cation scavenging activity by measuring trolox equivalents by spectrophotometric analysis; assay type: functional
[2] = tested on: Cortical neurone; assay: (§1) Neuroprotective activity against glutamate-induced cell death in Sprague-Dawley rat 10 days old neonatal primary cortical neurons assessed as increase in cell viability pretreated for 2 hrs followed by 30 uM glutamate addition measured after 24 hrs by MTT assay; assay type: functional, cell-based
Method in brief: (§2)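 Cortical neurons pretreated 2 h with vehicle (0.1% DMSO) or compound at maximum nontoxic concentration. Then exposed at DIV5 to fibrillar Aβ25–35 (10 μM, 48 h) or at DIV10 to glutamate (30 μM, 24 h). MTT 0.5 mg/mL for 1 h, formazan dissolved in DMSO, OD read at 600 nm. Mean ± SD of three independent experiments.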

[3] = tested on: Cortical neurone; assay: as §1, with “neuron” for “neurons”, “viability at 50 uM” for “viability”, “calcein AM dye-based confocal laser scanning microscopic analysis” for “MTT assay”; assay type: functional
Method in brief: (§3)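 Rat pup cortical neurons in Neurobasal/B27, given 5 μM cytosine arabinoside for 1 day. Used at DIV5 for Aβ25–35 fibrils (aged 1 week at 37 °C; 10 μM, 48 h) or DIV10 for glutamate (30 μM, 24 h), after 2 h with 50 μM compound or 0.1% DMSO. Cells loaded with 1 μM calcein AM and ethidium homodimer-1 for 30 min at room temperature, imaged by confocal microscopy. Live-cell count and integrated density expressed relative to vehicle. Mean ± SEM, n=3.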

[4] = tested on: Cortical neurone; assay: (§4) Neuroprotective activity against fibril amyloid beta (25 to 35)-induced cell death in Sprague-Dawley rat 5 days old neonatal primary cortical neuron assessed as inhibition of fibril amyloid beta (25 to 35)-induced decrease in tau protein level at 50 uM pretreated for 2 hrs followed by 10 uM fibril amyloid beta (25 to 35) addition measured after 48 hrs by fluorescein isothiocyanate dye-based immunocytochemistry analysis; assay type: functional
Method in brief: (§5)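 Cortical neurons at DIV5 (fibrillar Aβ25–35 10 μM, 48 h) or DIV10 (glutamate 30 μM, 24 h), after 2 h with 50 μM compound. Fixed in 4% paraformaldehyde, permeabilized with Triton X-100, blocked with donkey serum. Stained with anti-MAP2 and anti-tau (1:100, overnight at 4 °C), then FITC and RRX secondaries. Integrated density relative to vehicle. Mean ± SEM, n=3.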

[5] = Anti-inflammatory activity in Sprague-Dawley rat primary mixed glial cells assessed as inhibition of LPS-induced NO production at 50 uM pretreated for 2 hrs followed by LPS addition measured after 48 hrs by Griess assay (reference value: 100%); assay type: functional, Primary glial cell; set-up: scale not given: the % may be the effect or the level left
[6] = Anti-inflammatory activity in Sprague-Dawley rat primary mixed glial cells assessed as inhibition of LPS-induced NO production pretreated for 2 hrs followed by LPS addition measured after 48 hrs by Griess assay; assay type: functional, cell-based; settings: Glial cell
Method in brief: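 Mixed cortical glia kept 3 days in DMEM/F12 with 10% FBS, medium changed, 4 more days, then 9 days in Neurobasal/B27 (16 days total). Cultures activated 2 days after medium refresh with 100 ng/mL LPS for 48 h, with compound at maximum nontoxic concentration. Medium nitrite read by Griess reagent at 540 nm against NaNO2 standard. Mean ± SD, three independent experiments.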

[7] = tested on: Cortical neurone; assay: (§6) Neuroprotective activity against fibril amyloid beta (25 to 35)-induced cell death in Sprague-Dawley rat 5 days old neonatal primary cortical neuron assessed as increase in cell viability at 50 uM pretreated for 2 hrs followed by 10 uM fibril amyloid beta (25 to 35) addition measured after 48 hrs by calcein AM dye-based confocal laser scanning microscopic analysis; assay type: functional; method in brief: as §3
[8] = molecular target: Cytochrome P450 3A4 (Homo sapiens, UniProt P08684); assay: Inhibition of CYP3A4 in human liver microsomes; assay type: ADME
[9] = tested on: Cortical neurone; assay: as §6, with “neurons” for “neuron”, “viability” for “viability at 50 uM”, “MTT assay” for “calcein AM dye-based confocal laser scanning microscopic analysis”; assay type: functional, cell-based; method in brief: as §2
[10] = tested on: Cortical neurone; assay: (§7) Neuroprotective activity against glutamate-induced cell death in Sprague-Dawley rat 10 days old neonatal primary cortical neuron assessed as inhibition of glutamate-induced decrease in tau level at 50 uM pretreated for 2 hrs followed by 30 uM glutamate addition measured after 24 hrs by fluorescein isothiocyanate dye-based immunocytochemistry analysis; assay type: functional; method in brief: as §5
[11] = tested on: Mus musculus; assay: Antialzheimer activity in APPswe/PSEN1dE9 double transgenic C57BL/6J mouse model of Alzheimer's disease assessed as increase in nesting score at 30 mg/kg/day administered via oral gavage over 60 days by nesting test; assay type: functional, organism-based
Method in brief: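 Female APP/PS1 C57BL/6J mice, 5 months old, given compound by oral gavage at 30 mg/kg/day for 60 days. Wild-type siblings received vehicle. Two nestlets (about 5 g) placed in the cage 1 h before the dark cycle. Nest score and unshredded nestlet weight recorded. Mean ± SD per group.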

[12] = tested on: Cortical neurone; assay: Neuroprotective activity against fibril amyloid beta (25 to 35)-induced cell death in Sprague-Dawley rat 5 day old neonatal primary cortical neurons assessed as cell death at maximum non toxic concentration pretreated for 2 hrs followed by 10 uM fibril amyloid beta (25 to 35) addition measured after 48 hrs by MTT assay (reference value: 39.20 +/- 0.88%); assay type: functional
Method in brief: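 Rat cortical neurons from pups, papain-dissociated, cytosine arabinoside (5 μM, 1 day) to remove non-neuronal cells, used at DIV5. Vehicle 0.1% DMSO or compound pretreatment before fAβ25–35 (aged 1 week at 37 °C). Viability by MTT reduction: 0.5 mg/mL for 1 h, formazan dissolved in DMSO, OD600. Mean ± SD of three independent experiments.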

[13] = tested on: Cortical neurone; assay: as §7, with “MAP2” for “tau”; assay type: functional; method in brief: as §5
[14] = tested on: Mus musculus; assay: Antialzheimer activity in APPswe/PSEN1dE9 double transgenic C57BL/6J mouse model of Alzheimer's disease assessed as decrease in number of unshredded nestlets at 30 mg/kg/day administered via oral gavage over 60 days by nesting test
[15] = tested on: Cortical neurone; assay: as §1, with “as” for “as increase in”, “death at maximum non toxic concentration” for “viability”, “assay (reference value: 41.22 +/- 3.40%)” for “assay”; assay type: functional
[16] = tested on: Cortical neurone; assay: as §4, with “MAP2” for “tau protein”; assay type: functional; method in brief: as §5

Cytochrome P450 3A4, sequence (P08684 whole entry): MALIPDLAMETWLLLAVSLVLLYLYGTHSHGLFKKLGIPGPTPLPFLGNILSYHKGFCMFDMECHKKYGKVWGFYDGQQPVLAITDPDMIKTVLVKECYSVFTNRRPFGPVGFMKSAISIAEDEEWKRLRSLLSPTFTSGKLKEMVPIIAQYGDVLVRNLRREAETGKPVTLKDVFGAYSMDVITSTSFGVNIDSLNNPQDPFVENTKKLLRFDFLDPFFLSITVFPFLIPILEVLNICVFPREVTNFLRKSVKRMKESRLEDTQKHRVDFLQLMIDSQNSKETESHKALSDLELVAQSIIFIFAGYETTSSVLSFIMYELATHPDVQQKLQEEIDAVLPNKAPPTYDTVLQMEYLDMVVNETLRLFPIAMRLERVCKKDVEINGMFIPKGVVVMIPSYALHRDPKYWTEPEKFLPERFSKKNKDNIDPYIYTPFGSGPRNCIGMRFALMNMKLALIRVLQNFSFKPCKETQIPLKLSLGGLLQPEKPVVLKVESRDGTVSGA

| Structure (SMILES) | Activity [1] | EC50 [2] | Activity [3] | inhibition [4] | Activity [5] | EC50 [6] | Activity [7] | IC50 [8] | EC50 [9] | inhibition [10] | Activity [11] | Activity [12] | inhibition [13] | Activity [14] | Activity [15] | inhibition [16] |
| --- | --- | --- | --- | --- | --- | --- | --- | --- | --- | --- | --- | --- | --- | --- | --- | --- |
| CCOC(=O)/C=C/c1cc(O)c2oc(-c3cc(O)c(O)c(O)c3)cc2c1 | 0.94 mMequiv | 33 µM | Active | inactive | 40.35% | 56.6 µM | Active | 21.7 µM | 53 µM | Active | Active | 21.18% | Active | Active | 24.48% | – |
| Oc1ccc(-c2cc3c(Br)ccc(O)c3o2)cc1O | 0.12 mMequiv | > 0.5 µM | – | inactive | 61.64% | > 100 µM | Active | – | 26.7 µM | – | – | 4.11% | – | – | 40.83% | Active |
| Oc1ccc(-c2cc3cc(Br)cc(O)c3o2)cc1O | 0.06 mMequiv | > 50 µM | – | inactive | 86.85% | > 100 µM | Active | 23.5 µM | 36.5 µM | – | – | 16.95% | – | – | 31.45% | Active |
| CCOC(=O)/C=C/c1cc(O)c(O)cc1-c1cc2ccccc2o1 | 0.01 mMequiv | 46.1 µM | Active | inactive | 49.61% | > 100 µM | Active | 11.2 µM | > 50 µM | Active | Active | 25.45% | Active | Active | 21% | – |
| CCOC(=O)/C=C/c1ccc(/C=C/c2cc(O)c(O)c(O)c2)cc1 | 0.14 mMequiv | > 50 µM | Active | inactive | 72.93% | 99.2 µM | Active | 36.2 µM | 40.9 µM | Active | inactive | 19.23% | Active | inactive | 28.05% | – |
